Assay results reported in ChEMBL document CHEMBL1649184, “Mutations in the nonstructural protein 3A confer resistance to the novel enterovirus replication inhibitor TTP-8307” (Antimicrob Agents Chemother, 2009).
Activity calls are given as the source filed them. The calls are words filed in the database; no cut-off is given here.

Tests used:
[1] = Cytotoxicity against human HeLa cells; format: cell-based; conditions: read-out: TC50 (the source's name)
Outline: (§1)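 Cytotoxicity measured on confluent Vero and HeLa cells, given as 50% cytotoxic concentration; solubility limit in assay medium 100 µM.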

[2] = Cytotoxicity against african green monkey Vero cells; format: cell-based; conditions: chlorocebus sabaeus, read-out: TC50 (the source's name); outline: as §1
[3] = system: Coxsackievirus B3; assay: Antiviral activity against Human coxsackievirus B3 harboring nonstructural protein 3A V45A mutant infected in african green monkey Vero cells assessed as inhibition of virus-induced cytopathic effect after 3 days by plaque assay; format: functional, organism-based; conditions: Enterovirus B, 72 h
[4] = system: Coxsackievirus B3; assay: Antiviral activity against Human coxsackievirus B3 harboring wild type nonstructural protein 3A infected in african green monkey Vero cells assessed as inhibition of virus-induced cytopathic effect after 3 days by plaque assay; format: functional, organism-based; conditions: Enterovirus B, 72 h
[5] = system: Coxsackievirus B3; assay: Antiviral activity against Human coxsackievirus B3 harboring nonstructural protein 3A H57Y mutant infected in african green monkey Vero cells assessed as inhibition of virus-induced cytopathic effect after 3 days by plaque assay; format: functional, organism-based; conditions: Enterovirus B, 72 h
[6] = system: Coxsackievirus B3; assay: Antiviral activity against Human coxsackievirus B3 harboring nonstructural protein 3A I8T mutant infected in african green monkey Vero cells assessed as inhibition of virus-induced cytopathic effect after 3 days by plaque assay; format: functional, organism-based; conditions: Enterovirus B, 72 h
[7] = system: Coxsackievirus B3; assay: Antiviral activity against Human coxsackievirus B3 harboring nonstructural protein 3A I54F mutant infected in african green monkey Vero cells assessed as inhibition of virus-induced cytopathic effect after 3 days by plaque assay; format: functional, organism-based; conditions: Enterovirus B, 72 h
[8] = system: rhinovirus A41; assay: Antiviral activity against Human rhinovirus 41 infected in african green monkey Vero cells assessed as inhibition of virus-induced cytopathic effect after 3 days by MTS-based CPE reduction assay; format: functional, organism-based; conditions: Rhinovirus A, 72 h
Outline: (§2)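 Confluent cells infected with 100 CCID50 virus; 2 h adsorption at 37°C (35°C for rhinovirus), then inoculum removed and serial compound dilutions added. Incubated 3 days at 37°C until full CPE in virus controls. MTS/PMS added for 2 h, OD498 read; % CPE from cell and virus controls; EC50 as 50% protection, by logarithmic interpolation. Mean of ≥3 independent experiments.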

[9] = system: rhinovirus A63; assay: Antiviral activity against Human rhinovirus 63 infected in african green monkey Vero cells assessed as inhibition of virus-induced cytopathic effect after 3 days by MTS-based CPE reduction assay; format: functional, organism-based; conditions: Rhinovirus A, 72 h; outline: as §2
[10] = system: Coxsackievirus B3 (strain Nancy); assay: Antiviral activity against Coxsackievirus B3 (strain Nancy) infected in buffalo green monkey cells assessed as inhibition of viral RNA accumulation at 2 mM by luciferase reporter gene assay; format: functional, cell-based
[11] = system: rhinovirus A89; assay: Antiviral activity against Human rhinovirus 89 infected in african green monkey Vero cells assessed as inhibition of virus-induced cytopathic effect after 3 days by MTS-based CPE reduction assay; format: functional, organism-based; conditions: Rhinovirus A, 72 h; outline: as §2
[12] = system: rhinovirus A15; assay: Antiviral activity against Human rhinovirus 15 infected in african green monkey Vero cells assessed as inhibition of virus-induced cytopathic effect after 3 days by MTS-based CPE reduction assay; format: functional, organism-based; conditions: Rhinovirus A, 72 h; outline: as §2
[13] = system: Vero; assay: Antiviral activity against Coxsackievirus B3 (strain Nancy) infected in african green monkey Vero cells assessed as inhibition viral replication at 25 uM administered at 1 hr interval starting at 3 hrs after viral infection; format: functional, cell-based
Outline: (§3)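 Confluent Vero cells infected with 10⁴ CCID50 CVB3, 1 h adsorption at 37°C, inoculum replaced with medium. Compound (final 25 µM) added at 1-h intervals, starting 1 h before infection. At 8 h post-infection, supernatant and intracellular RNA collected and viral RNA quantified by one-step TaqMan qRT-PCR against a synthetic transcript standard curve; normalized to 0-h point; two independent experiments.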

[14] = Antiviral activity against Human enterovirus 71 (strain BRCR) infected in african green monkey Vero cells assessed as inhibition of virus-induced cytopathic effect after 3 days by MTS-based CPE reduction assay; format: functional, cell-based; conditions: Enterovirus A, 72 h; outline: as §2
[15] = system: rhinovirus B86; assay: Antiviral activity against Human rhinovirus 86 infected in african green monkey Vero cells assessed as inhibition of virus-induced cytopathic effect after 3 days by MTS-based CPE reduction assay; format: functional, organism-based; conditions: Rhinovirus B, 72 h; outline: as §2
[16] = system: rhinovirus A39; assay: Antiviral activity against Human rhinovirus 39 infected in african green monkey Vero cells assessed as inhibition of virus-induced cytopathic effect after 3 days by MTS-based CPE reduction assay; format: functional, organism-based; conditions: Rhinovirus A, 72 h; outline: as §2
[17] = system: rhinovirus B70; assay: Antiviral activity against Human rhinovirus 70 infected in african green monkey Vero cells assessed as inhibition of virus-induced cytopathic effect after 3 days by MTS-based CPE reduction assay; format: functional, organism-based; conditions: Rhinovirus B, 72 h; outline: as §2
[18] = system: Coxsackievirus B3; assay: Inhibition of viral polyprotein synthesis in Coxsackievirus B3 (strain Nancy) infected in buffalo green monkey cells at 25 uM by SDS PAGE assay; format: functional, cell-based
Outline: (§4)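 Confluent BGM cells infected with CVB3 at MOI 50. At 5 h, methionine starvation for 30 min, then 30-min [35S]Met pulse with or without 25 µM compound. At 6 h, lysed in Tris-HCl pH 7.4/NaCl/EDTA/NP-40/0.05% SDS buffer; translation products resolved by SDS-PAGE. Three independent experiments.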

[19] = Antiviral activity against Human coxsackievirus A16 (strain G-10) A16 infected in african green monkey Vero cells assessed as inhibition of virus-induced cytopathic effect after 3 days by MTS-based CPE reduction assay; format: functional, cell-based; conditions: Enterovirus A, 72 h; outline: as §2
[20] = system: Poliovirus 2; assay: Antiviral activity against Human poliovirus 2 Sabin infected in african green monkey Vero cells assessed as inhibition of virus-induced cytopathic effect after 3 days by MTS-based CPE reduction assay; format: functional, organism-based; conditions: Enterovirus C, 72 h
Outline: (§5)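 Confluent cells infected with 100 CCID50 virus, adsorbed 2 h at 37°C, then virus removed and serial compound dilutions added (DMSO stocks diluted in MEM with 2% FBS). Incubated 3 days at 37°C until full CPE in virus controls. Viability read by MTS/PMS, OD498 after 2 h. EC50 by logarithmic interpolation of % CPE protection. Mean of at least three independent experiments.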

[21] = system: rhinovirus A29; assay: Antiviral activity against Human rhinovirus 29 infected in african green monkey Vero cells assessed as inhibition of virus-induced cytopathic effect after 3 days by MTS-based CPE reduction assay; format: functional, organism-based; conditions: Rhinovirus A, 72 h; outline: as §2
[22] = Antiviral activity against Human rhinovirus 42 infected in african green monkey Vero cells assessed as inhibition of virus-induced cytopathic effect after 3 days by MTS-based CPE reduction assay; format: functional, cell-based; conditions: Rhinovirus B, 72 h; outline: as §2
[23] = system: Coxsackievirus B3 (strain Nancy); assay: Antiviral activity against Coxsackievirus B3 (strain Nancy) infected in buffalo green monkey cells assessed as inhibition of viral RNA accumulation at 25 uM by luciferase reporter gene assay; format: functional, cell-based
Outline: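 BGM cells transfected with RNA from SalI-linearized CVB3 subgenomic replicon with luciferase replacing P1, with or without 25 µM compound. At set times post-transfection, cells washed with PBS, lysed, and luciferase measured as relative light units. Averages ± SD of three independent experiments.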

[24] = system: rhinovirus A2; assay: Antiviral activity against Human rhinovirus 2 infected in african green monkey Vero cells assessed as inhibition of virus-induced cytopathic effect after 3 days by MTS-based CPE reduction assay; format: functional, organism-based; conditions: Rhinovirus A, 72 h; outline: as §2
[25] = system: rhinovirus B14; assay: Antiviral activity against Human rhinovirus 14 infected in african green monkey Vero cells assessed as inhibition of virus-induced cytopathic effect after 3 days by MTS-based CPE reduction assay; format: functional, organism-based; conditions: Rhinovirus B, 72 h; outline: as §2
[26] = Antiviral activity against Human coxsackievirus A21 (strain Coe) infected in african green monkey Vero cells assessed as inhibition of virus-induced cytopathic effect after 3 days by MTS-based CPE reduction assay; format: functional, cell-based; conditions: Enterovirus C, 72 h; outline: as §5
[27] = system: Vero; assay: Antiviral activity against Coxsackievirus B3 (strain Nancy) infected in african green monkey Vero cells assessed as inhibition of virus-induced cytopathic effect after 3 days by plaque assay; format: functional, cell-based
Outline: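 Confluent Vero cells infected with CVB3 for 2 h at 37°C with gentle shaking, washed twice with PBS, then overlaid with 0.4% agar with or without compound. After 3-4 days, fixed with 4% formaldehyde, agar removed, Giemsa-stained and plaques counted. Read at day 3 post-infection; averages ± SD of three independent experiments.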

[28] = system: rhinovirus A85; assay: Antiviral activity against Human rhinovirus 85 infected in african green monkey Vero cells assessed as inhibition of virus-induced cytopathic effect after 3 days by MTS-based CPE reduction assay; format: functional, organism-based; conditions: Rhinovirus A, 72 h; outline: as §2
[29] = system: Poliovirus 1; assay: Antiviral activity against Human poliovirus 1 strain Sabin infected in african green monkey Vero cells assessed as inhibition of virus-induced cytopathic effect after 3 days by MTS-based CPE reduction assay; format: functional, cell-based; conditions: Enterovirus C, 72 h; outline: as §5
[30] = system: rhinovirus A9; assay: Antiviral activity against Human rhinovirus 9 infected in african green monkey Vero cells assessed as inhibition of virus-induced cytopathic effect after 3 days by MTS-based CPE reduction assay; format: functional, organism-based; conditions: Rhinovirus A, 72 h; outline: as §2
[31] = Antiviral activity against Coxsackievirus B3 (strain Nancy) infected in african green monkey Vero cells assessed as inhibition of virus-induced cytopathic effect after 3 days by MTS-based CPE reduction assay; format: functional, cell-based; conditions: Enterovirus B, 72 h; outline: as §2
[32] = system: Coxsackievirus B3; assay: Inhibition of viral polyprotein processing in Coxsackievirus B3 (strain Nancy) infected in buffalo green monkey cells at 25 uM by SDS PAGE assay; format: functional, cell-based; outline: as §4
[33] = system: Vero; assay: Antiviral activity against Coxsackievirus B3 (strain Nancy) infected in african green monkey Vero cells assessed as inhibition viral replication at 25 uM administered at 1 hr interval starting at 1 hr before viral infection measured within first 3 hrs postinfection; format: functional, cell-based; outline: as §3
[34] = system: rhinovirus B72; assay: Antiviral activity against Human rhinovirus 72 infected in african green monkey Vero cells assessed as inhibition of virus-induced cytopathic effect after 3 days by MTS-based CPE reduction assay; format: functional, organism-based; conditions: Rhinovirus B, 72 h; outline: as §2
[35] = system: Poliovirus 3; assay: Antiviral activity against Human poliovirus 3 strain Sabin infected in african green monkey Vero cells assessed as inhibition of virus-induced cytopathic effect after 3 days by MTS-based CPE reduction assay; format: functional, organism-based; conditions: Enterovirus C, 72 h; outline: as §5
[36] = system: rhinovirus A45; assay: Antiviral activity against Human rhinovirus 45 infected in african green monkey Vero cells assessed as inhibition of virus-induced cytopathic effect after 3 days by MTS-based CPE reduction assay; format: functional, organism-based; conditions: Rhinovirus A, 72 h; outline: as §2

Row | Compound | EC50 [3] [nM] | EC50 [4] [nM] | EC50 [5] [nM] | EC50 [6] [nM] | EC50 [7] [nM] | EC50 [8] [nM] | EC50 [9] [nM] | EC50 [11] [nM] | EC50 [12] [nM] | EC50 [14] [nM] | EC50 [15] [nM] | EC50 [16] [nM] | EC50 [17] [nM] | EC50 [19] [nM] | EC50 [20] [nM] | EC50 [21] [nM] | EC50 [22] [nM] | EC50 [24] [nM] | EC50 [25] [nM] | EC50 [26] [nM] | also measured
1 | C[C@@H](NC(=O)c1cccc(-c2c[nH]c(-c3cc4ccccc4cn3)n2)c1)c1ccc(F)cc1 | – | – | – | – | – | – | – | – | – | – | – | – | – | – | – | – | – | – | – | – | CC50 [1]: > 100000 nM; CC50 [2]: > 100000 nM
2 | Fc1cccc(F)c1C1SCc2nc3cc(C(F)(F)F)ccc3n21 (stereo not drawn) | 3600 | 2900 | 3400 | 2900 | 3700 | – | – | – | – | – | – | – | – | – | – | – | – | – | – | – | –
3 | C[C@@H](NC(=O)c1cccc(-c2cnc(-c3cc4ccccc4cn3)[nH]2)c1)c1ccc(F)cc1 | 17700 | 1900 | 15300 | 6000 | 19800 | > 50000 | 91 | > 50000 | > 50000 | > 60000 | > 50000 | 650 | > 50000 | 850 | 580 | 770 | > 50000 | 800 | > 50000 | 5340 | inhibition [10]: Active; inhibition [13]: inactive; inhibition [18]: inactive; inhibition [23]: Active; inhibition [27]: Dose-dependent effect; EC50 [28]: 1220 nM; EC50 [29]: 510 nM; EC50 [30]: > 50000 nM; EC50 [31]: 1200 nM; inhibition [32]: inactive; inhibition [33]: Active; EC50 [34]: > 50000 nM; EC50 [35]: 270 nM; EC50 [36]: 990 nM
4 | CC(C)S(=O)(=O)n1c(N)nc2ccc(/C(=N/O)c3ccccc3)cc21 [ENVIROXIME] | 1500 | 500 | 1700 | 700 | 1800 | 27 | 27 | 100 | 42 | 150 | 140 | 28 | 110 | 120 | 60 | 29 | 110 | 26 | 110 | 480 | EC50 [28]: 33 nM; EC50 [29]: 190 nM; EC50 [30]: 38 nM; EC50 [31]: 1900 nM; EC50 [34]: 720 nM; EC50 [35]: 40 nM; EC50 [36]: 250 nM
